From ChEMBL document CHEMBL3352109, “Synthesis and antifungal activity of substituted salicylaldehyde hydrazones, hydrazides and sulfohydrazides” (Bioorg Med Chem, 2014)
≈ marks a conversion by molar mass, not a printed value. Calls of active or inactive are those of the source. No cut-off for these calls is given here.

Tests used:
[1] = tested on: Candida albicans; experiment: Antifungal activity against Candida albicans ATCC 10231 at 125 ug/ml by NCCLS method; assay type: functional, organism-based
[2] = tested on: Nakaseomyces glabratus; experiment: Antifungal activity against Candida glabrata ATCC 48435 at 125 ug/ml by NCCLS method; assay type: functional, organism-based
[3] = tested on: Nakaseomyces glabratus; experiment: Antifungal activity against Candida glabrata ATCC 48435 by NCCLS method; assay type: functional
Method in brief: (§1)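 Broth dilution per NCCLS yeast reference method, in HEPES-buffered RPMI with 1% DMSO. MIC80 is the lowest concentration giving more than 80% growth inhibition versus positive (no-drug) controls. Read by visual scoring, not absorbance. Highest level tested 125 µg/mL.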

[4] = tested on: Candida albicans; experiment: Antifungal activity against Candida albicans ATCC 10231 by NCCLS method; assay type: functional; method in brief: as §1

MIC80 [3] | MIC80 [4] | Structure (SMILES) | Activity [1] | Activity [2]
 |  | O=[N+]([O-])c1ccc(O)c(/C=N/NS(=O)(=O)c2ccc3ccccc3c2)c1 | inactive | inactive
2 µg/mL (≈ 6.27 µM) | 4 µg/mL (≈ 12.5 µM) | O=C(N/N=C/c1cccc(Br)c1O)c1ccccc1 |  | 
31 µg/mL (≈ 77.9 µM) | 8 µg/mL (≈ 20.1 µM) | O=C(N/N=C/c1cc(Br)cc(Br)c1O)c1ccccc1 |  | 
2 µg/mL (≈ 5.49 µM) | 1 µg/mL (≈ 2.75 µM) | O=C(N/N=C/c1cc(Br)ccc1O)c1ccc([N+](=O)[O-])cc1 |  | 
 |  | O=S(=O)(N/N=C/c1ccccc1O)c1ccc(Br)cc1 | inactive | inactive
16 µg/mL (≈ 62.2 µM) | 31 µg/mL (≈ 121 µM) | O=[N+]([O-])c1ccc(O)c(/C=N/Nc2ccccc2)c1 |  | 
 |  | Cc1ccc(S(=O)(=O)N/N=C/c2cc(C)ccc2O)cc1 | inactive | inactive
 |  | COc1ccc(O)c(/C=N/NS(=O)(=O)c2ccc(C)cc2)c1 | inactive | inactive
2 µg/mL (≈ 6.27 µM) | 2 µg/mL (≈ 6.27 µM) | O=C(N/N=C/c1cc(Br)ccc1O)c1ccccc1 |  | 
 |  | Cc1ccc(O)c(/C=N/NS(=O)(=O)c2ccc([N+](=O)[O-])cc2)c1 | inactive | inactive
31 µg/mL (≈ 85.1 µM) | 31 µg/mL (≈ 85.1 µM) | O=C(N/N=C/c1cccc(Br)c1O)c1ccc([N+](=O)[O-])cc1 |  | 
125 µg/mL (≈ 366 µM) | 31 µg/mL (≈ 90.8 µM) | CC(C)(C)c1cccc(/C=N/NC(=O)c2ccc([N+](=O)[O-])cc2)c1O |  | 
 |  | COc1ccc(S(=O)(=O)N/N=C/c2ccccc2O)cc1 | inactive | inactive
 |  | O=S(=O)(N/N=C/c1cc(Br)ccc1O)c1ccccc1 | inactive | inactive
 |  | Cc1ccc(O)c(/C=N/NS(=O)(=O)c2ccccc2)c1 | inactive | inactive
8 µg/mL (≈ 27.2 µM) | 16 µg/mL (≈ 54.4 µM) | N/N=C/c1cc(Br)cc(Br)c1O |  | 
125 µg/mL (≈ 353 µM) | 31 µg/mL (≈ 87.5 µM) | O=C(N/N=C/c1cc(Cl)cc(Cl)c1O)c1ccc([N+](=O)[O-])cc1 |  | 
16 µg/mL (≈ 55 µM) | 8 µg/mL (≈ 27.5 µM) | Oc1c(Br)cccc1/C=N/Nc1ccccc1 |  | 
31 µg/mL (≈ 128 µM) | 31 µg/mL (≈ 128 µM) | COc1ccc(O)c(/C=N/Nc2ccccc2)c1 |  | 

MIC80 [3] | MIC80 [4] | Structure (SMILES) | Activity [1] | Activity [2]
16 µg/mL (≈ 56.1 µM) | 16 µg/mL (≈ 56.1 µM) | O=C(N/N=C/c1cc([N+](=O)[O-])ccc1O)c1ccccc1 |  | 
125 µg/mL (≈ 282 µM) | 1 µg/mL (≈ 2.26 µM) | O=C(N/N=C/c1cc(Br)cc(Br)c1O)c1ccc([N+](=O)[O-])cc1 |  | 
 |  | COc1ccc(O)c(/C=N/NS(=O)(=O)c2ccc3ccccc3c2)c1 | inactive | inactive
 |  | O=S(=O)(N/N=C/c1cc(Br)ccc1O)c1ccc2ccccc2c1 | inactive | inactive
 |  | COc1ccc(O)c(/C=N/NS(=O)(=O)c2ccc([N+](=O)[O-])cc2)c1 | inactive | inactive
31 µg/mL (≈ 106 µM) | 31 µg/mL (≈ 106 µM) | Oc1ccc(Br)cc1/C=N/Nc1ccccc1 |  | 
62 µg/mL (≈ 322 µM) | 125 µg/mL (≈ 650 µM) | CC(C)(C)c1cccc(/C=N/N)c1O |  | 
 |  | COc1ccc(S(=O)(=O)N/N=C/c2cc(Br)ccc2O)cc1 | inactive | inactive
 |  | COc1ccc(S(=O)(=O)N/N=C/c2cc([N+](=O)[O-])ccc2O)cc1 | inactive | inactive
1 µg/mL (≈ 4.16 µM) | 2 µg/mL (≈ 8.32 µM) | O=C(N/N=C/c1ccccc1O)c1ccccc1 [SALICYLALDEHYDE BENZOYL HYDRAZONE] |  | 
 |  | O=S(=O)(N/N=C/c1ccccc1O)c1ccc2ccccc2c1 | inactive | inactive
 |  | O=[N+]([O-])c1ccc(O)c(/C=N/NS(=O)(=O)c2ccc(Br)cc2)c1 | inactive | inactive
16 µg/mL (≈ 75.4 µM) | 16 µg/mL (≈ 75.4 µM) | Oc1ccccc1/C=N/Nc1ccccc1 |  | 
4 µg/mL (≈ 15.5 µM) | 125 µg/mL (≈ 486 µM) | O=[N+]([O-])c1ccc(N/N=C/c2ccccc2O)cc1 |  | 
 |  | Cc1ccc(O)c(/C=N/NS(=O)(=O)c2ccc(Br)cc2)c1 | inactive | inactive
 |  | O=[N+]([O-])c1ccc(S(=O)(=O)N/N=C/c2cc([N+](=O)[O-])ccc2O)cc1 | inactive | inactive
 |  | O=[N+]([O-])c1ccc(S(=O)(=O)N/N=C/c2cc(Cl)ccc2O)cc1 | inactive | inactive
 |  | O=[N+]([O-])c1ccc(S(=O)(=O)N/N=C/c2ccccc2O)cc1 | inactive | inactive
125 µg/mL (≈ 445 µM) | 125 µg/mL (≈ 445 µM) | Oc1c(Cl)cc(Cl)cc1/C=N/Nc1ccccc1 |  | 

MIC80 [3] | MIC80 [4] | Structure (SMILES) | Activity [1] | Activity [2]
62 µg/mL (≈ 194 µM) | 16 µg/mL (≈ 50 µM) | O=C(N/N=C/c1cc(Cl)ccc1O)c1ccc([N+](=O)[O-])cc1 |  | 
62 µg/mL (≈ 288 µM) | 31 µg/mL (≈ 144 µM) | N/N=C/c1cc(Br)ccc1O |  | 
62 µg/mL (≈ 302 µM) | 16 µg/mL (≈ 78 µM) | N/N=C/c1cc(Cl)cc(Cl)c1O |  | 
31 µg/mL (≈ 126 µM) | 31 µg/mL (≈ 126 µM) | Oc1ccc(Cl)cc1/C=N/Nc1ccccc1 |  | 
31 µg/mL (≈ 204 µM) | 62 µg/mL (≈ 407 µM) | N/N=C/c1ccc(O)cc1O |  | 
8 µg/mL (≈ 35.4 µM) | 62 µg/mL (≈ 274 µM) | Cc1ccc(O)c(/C=N/Nc2ccccc2)c1 |  | 
62 µg/mL (≈ 205 µM) | 125 µg/mL (≈ 414 µM) | O=[N+]([O-])c1ccc(N/N=C/c2cc([N+](=O)[O-])ccc2O)cc1 |  | 
62 µg/mL (≈ 185 µM) | 125 µg/mL (≈ 373 µM) | O=C(N/N=C/c1cc(Br)ccc1O)c1ccc(O)cc1 |  | 
0.5 µg/mL (≈ 1.85 µM) | 4 µg/mL (≈ 14.8 µM) | COc1ccc(O)c(/C=N/NC(=O)c2ccccc2)c1 |  | 
1 µg/mL (≈ 3.9 µM) | 31 µg/mL (≈ 121 µM) | O=C(N/N=C/c1ccc(O)cc1O)c1ccccc1 |  | 
2 µg/mL (≈ 6.34 µM) | 125 µg/mL (≈ 396 µM) | COc1ccc(O)c(/C=N/NC(=O)c2ccc([N+](=O)[O-])cc2)c1 |  | 
2 µg/mL (≈ 8.76 µM) | 31 µg/mL (≈ 136 µM) | Oc1ccc(/C=N/Nc2ccccc2)c(O)c1 |  | 
8 µg/mL (≈ 31.2 µM) | 16 µg/mL (≈ 62.4 µM) | O=C(N/N=C/c1ccccc1O)c1ccccc1O |  | 
31 µg/mL (≈ 182 µM) | 62 µg/mL (≈ 363 µM) | N/N=C/c1cc(Cl)ccc1O |  | 
16 µg/mL (≈ 55.9 µM) | 16 µg/mL (≈ 55.9 µM) | COc1ccc(O)c(/C=N/NC(=O)c2ccccc2O)c1 |  | 
62 µg/mL (≈ 185 µM) | 8 µg/mL (≈ 23.9 µM) | O=C(N/N=C/c1cc(Br)ccc1O)c1ccccc1O |  | 
125 µg/mL (≈ 422 µM) | 4 µg/mL (≈ 13.5 µM) | CC(C)(C)c1ccc(C(=O)N/N=C/c2ccccc2O)cc1 |  | 
16 µg/mL (≈ 51.8 µM) | 8 µg/mL (≈ 25.9 µM) | O=C(N/N=C/c1cc(Cl)cc(Cl)c1O)c1ccccc1 |  | 

Structure (SMILES) | MIC80 [3] | MIC80 [4] | Activity [1] | Activity [2]
O=[N+]([O-])c1ccc(N/N=C/c2cc(Cl)ccc2O)cc1 | 62 µg/mL (≈ 213 µM) | inactive |  | 
O=C(N/N=C/c1ccc(/C=N/NC(=O)c2ccccc2)cc1)c1ccccc1 | inactive | inactive |  | 
O=[N+]([O-])c1ccc(N/N=C/c2cc(Cl)cc(Cl)c2O)cc1 | 62 µg/mL (≈ 190 µM) | inactive |  | 
O=[N+]([O-])c1ccc(N/N=C/c2ccc(O)cc2O)cc1 | 1 µg/mL (≈ 3.66 µM) | inactive |  | 
O=C(N/N=C/c1cc(Cl)ccc1O)c1ccccc1O | inactive | 8 µg/mL (≈ 27.5 µM) |  | 
O=C(N/N=C/c1ccccc1O)c1ccc(O)cc1 | 4 µg/mL (≈ 15.6 µM) | inactive |  | 
Cc1ccc(C)c(N/N=C/c2ccccc2O)c1 | inactive | inactive |  | 
O=[N+]([O-])c1ccc(N/N=C/c2cc(Br)cc(Br)c2O)cc1 | 62 µg/mL (≈ 149 µM) | inactive |  | 
O=C(N/N=C/c1ccc(/C=N/NC(=O)c2ccc([N+](=O)[O-])cc2)cc1)c1ccc([N+](=O)[O-])cc1 | inactive | inactive |  | 
O=C(N/N=C/c1cc([N+](=O)[O-])ccc1O)c1ccc([N+](=O)[O-])cc1 | 16 µg/mL (≈ 48.4 µM) | inactive |  | 
Cc1ccc(O)c(/C=N/NC(=O)c2ccccc2O)c1 | inactive | 16 µg/mL (≈ 59.2 µM) |  | 
O=Cc1ccc(/C=N/Nc2ccc([N+](=O)[O-])cc2[N+](=O)[O-])cc1 | inactive | inactive |  | 
CC(C)(C)c1cccc(/C=N/Nc2ccc([N+](=O)[O-])cc2)c1O | inactive | inactive |  | 
COc1ccc(O)c(/C=N/NC(=O)c2ccc(O)cc2)c1 | 4 µg/mL (≈ 14 µM) | inactive |  | 
CC(C)(C)c1cccc(/C=N/NC(=O)c2ccccc2)c1O | inactive | inactive |  | 
O=[N+]([O-])c1ccc(N/N=C/c2ccccc2O)c([N+](=O)[O-])c1 | inactive | inactive |  | 
O=C(N/N=C/c1ccc(O)cc1O)c1ccc([N+](=O)[O-])cc1 | 0.5 µg/mL (≈ 1.66 µM) | inactive |  | 
C(=N\Nc1ccccc1)/c1ccc(/C=N/Nc2ccccc2)cc1 | 125 µg/mL (≈ 398 µM) | inactive |  | 
Cc1ccc(O)c(/C=N/NC(=O)c2ccc(O)cc2)c1 | 1 µg/mL (≈ 3.7 µM) | inactive |  | 
Oc1c(Br)cc(Br)cc1/C=N/Nc1ccccc1 | 62 µg/mL (≈ 168 µM) | inactive |  | 
O=[N+]([O-])c1ccc(N/N=C/c2cc(Br)ccc2O)cc1 | inactive | inactive |  | 
Cc1ccc(O)c(/C=N/Nc2ccc([N+](=O)[O-])cc2)c1 | inactive | inactive |  | 
CC(C)(C)c1cccc(/C=N/Nc2ccccc2)c1O | inactive | inactive |  | 
O=[N+]([O-])c1ccc(N/N=C/c2cccc(Br)c2O)cc1 | inactive | inactive |  | 
O=[N+]([O-])c1ccc(N/N=C/c2ccc(O)cc2O)c([N+](=O)[O-])c1 | inactive | inactive |  | 
N/N=C/c1cc([N+](=O)[O-])ccc1O | 31 µg/mL (≈ 171 µM) | inactive |  | 
Oc1ccccc1/C=N/N=C/c1ccccc1O | inactive | inactive |  | 
O=C(N/N=C/c1cc(Cl)ccc1O)c1ccc(O)cc1 | 62 µg/mL (≈ 213 µM) | inactive |  | 
O=C(N/N=C/c1cc([N+](=O)[O-])cc([N+](=O)[O-])c1O)c1ccccc1 | inactive | inactive |  | 
